Assay results: ChEMBL document CHEMBL3085660, “Synthesis and evaluation of new coumarin-pyridine hybrids with promising anti-osteoporotic activities” (Eur J Med Chem, 2013)
Activity calls are given as the source filed them. No cut-off for these calls is given here.

Legend:
Calvarial cell [1] = experiment: Induction of osteoblast differentiation in mouse Calvarial cells assessed as increase in alkaline phosphatase activity at 1 to 100 pM after 48 hrs by spectrophotometry relative to control; format: functional, cell-based
In short: (§1)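 Neonatal mouse calvarial osteoblasts trypsinized at 70–80% confluence, 2 × 10³ cells/well, treated 48 h in differentiation medium (α-MEM, 10% FCS, 10 mM β-glycerophosphate, ascorbic acid), 1 pM to 1 µM. Cells PBS-washed, freeze-thawed (−80 °C then 37 °C, 30 min each). ALP measured with p-nitrophenylphosphate at 405 nm. Mean ± S.D. of three independent experiments versus untreated control.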

[2] = Increase in mineralization in mouse Calvarial cells assessed as mineralized nodule formation at 1 pM after 21 days using alizarin red-S staining by spectrophotometry relative to untreated-control; format: functional, Calvarial cell
[3] = Increase in osteoblastogenesis in mouse Calvarial cells assessed as increase in BMP-2 gene expression at 100 pM by quantitative RT-PCR method relative to untreated-control; format: functional, Calvarial cell
In short: (§2)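 Transcripts of Runx-2, BMP-2 and COL-1 in primary mouse calvarial osteoblasts after compound treatment measured by qPCR, with GAPDH as internal control. Results expressed as fold change over untreated cells.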

Calvarial cell [4] = experiment: Induction of osteoblast differentiation in mouse Calvarial cells assessed as increase in alkaline phosphatase activity at 100 pM to 1 uM after 48 hrs by spectrophotometry relative to control; format: functional, cell-based; in short: as §1
[5] = Increase in osteoblastogenesis in mouse Calvarial cells assessed as increase in COL1 gene expression at 100 pM by quantitative RT-PCR method relative to untreated-control; format: functional, Calvarial cell; in short: as §2
[6] = Increase in osteoblastogenesis in mouse Calvarial cells assessed as increase in Runx-2 gene expression at 100 pM by quantitative RT-PCR method relative to untreated-control; format: functional, Calvarial cell; in short: as §2
[7] = Increase in mineralization in mouse Calvarial cells assessed as mineralized nodule formation at 100 pM after 21 days using alizarin red-S staining by spectrophotometry relative to untreated-control; format: functional, Calvarial cell
[8] = Increase in osteoblastogenesis in mouse Calvarial cells assessed as increase in BMP-2 gene expression at 1 uM by quantitative RT-PCR method relative to untreated-control; format: functional, Calvarial cell; in short: as §2
Calvarial cell [9] = experiment: Induction of osteoblast differentiation in mouse Calvarial cells assessed as increase in alkaline phosphatase activity at 10 nM to 1 uM after 48 hrs by spectrophotometry relative to control; format: functional, cell-based; in short: as §1
[10] = Increase in mineralization in mouse Calvarial cells assessed as mineralized nodule formation at 1 uM after 21 days using alizarin red-S staining by spectrophotometry relative to untreated-control; format: functional, Calvarial cell
[11] = Increase in osteoblastogenesis in mouse Calvarial cells assessed as increase in Runx-2 gene expression at 10 nM by quantitative RT-PCR method relative to untreated-control; format: functional, Calvarial cell; in short: as §2
[12] = Increase in osteoblastogenesis in mouse Calvarial cells assessed as increase in BMP-2 gene expression at 10 nM by quantitative RT-PCR method relative to untreated-control; format: functional, Calvarial cell; in short: as §2
[13] = Increase in mineralization in mouse Calvarial cells assessed as mineralized nodule formation at 10 nM after 21 days using alizarin red-S staining by spectrophotometry relative to untreated-control; format: functional, Calvarial cell
Calvarial cell [14] = experiment: Induction of osteoblast differentiation in mouse Calvarial cells assessed as increase in alkaline phosphatase activity at 10 nM after 48 hrs by spectrophotometry relative to control; format: functional, cell-based; in short: as §1

SMILES: CCOC(=O)c1c(C)nc2c(c1-c1cc(C(C)CC)c3oc(=O)c(C(=O)OCC)cc3c1)C(=O)CC(C)(C)C2 (centres undefined)
- Activity (Calvarial cell [1]): Active
- fold change (FC) [2]: 2

SMILES: CCOC(=O)c1cc2cc(-c3c(C(=O)OC)c(C)nc4c3C(=O)CCC4)cc(C(C)CC)c2oc1=O (centres undefined)
- fold change (FC) [3]: 2.4
- Activity (Calvarial cell [4]): Active
- fold change (FC) [5]: 3.1
- fold change (FC) [6]: 5
- fold change (FC) [7]: 3.5

SMILES: CCOC(=O)c1c(C)nc(C)c(C(=O)OCC)c1-c1cc(C)c2oc(=O)c(C(=O)OC)cc2c1
- fold change (FC) [8]: 2.5
- Activity (Calvarial cell [9]): Active
- fold change (FC) [10]: 2

SMILES: CCOC(=O)c1c(C)nc2c(c1-c1cc(C(C)CC)c3oc(=O)c(C(=O)OC)cc3c1)C(=O)CCC2 (centres undefined)
- fold change (FC) [11]: 5.2
- fold change (FC) [12]: 4.8
- fold change (FC) [13]: 3
- Activity (Calvarial cell [14]): Active
